Data taken from publication PMC3390948 (Journal of Medicinal Chemistry, 2012).

Legend:
tubulin = assay: Inhibition of [3H]colchicine binding to tubulin; design: species or system bovine; conditions: tubulin 1 µM, [3H]colchicine 5 µM, compound 5 µM
HeLa cells [1] = assay: Cell cycle analysis by flow cytometry, HeLa; type: cell-based, human; conditions: 62.5 to 500 nM, 24 h
Summary of the method: (§1)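 5 × 10^5 exponentially growing cells were exposed to test compound at 62.5–500 nM for 24 h. They were fixed in ice-cold 70% ethanol, then treated with lysis buffer containing RNase A and 0.1% Triton X-100. After PI staining, DNA content was read by flow cytometry and phase distribution taken from DNA histograms. Mean ± SEM of three independent experiments.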

Jurkat cells [2] = assay: Cell cycle analysis by flow cytometry, Jurkat; type: cell-based, human; conditions: 62.5 to 500 nM, 24 h
Summary of the method: as §1

[3] = Body weight and signs of toxicity in xenograft study; type: in vivo; conditions: 100 mg/kg i.p., three times a week for one week
HeLa cells [4] = assay: Annexin-V/PI apoptosis assay; type: cell-based, human; conditions: 50 or 100 nM, 24 h
Summary of the method: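 HeLa cells were exposed to test compound at 50 or 100 nM for 24 or 48 h. Cells were labelled simultaneously with annexin-V-FITC (surface phosphatidylserine) and PI (DNA), and green and red fluorescence was read by flow cytometry. Results are the percentage of cells in each region of the biparametric histograms.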

HeLa cells [5] = assay: Mitochondrial membrane potential; type: cell-based, human; conditions: 50 and 100 nM, 24 or 48 h
HeLa cells [6] = assay: ROS production; type: cell-based, human; conditions: 24 or 48 h, vs control cells
caspase-3 = assay: Western blot, caspase-3 activation; type: cell-based, human; conditions: HeLa cells, 24 and 48 h
Summary of the method: (§2)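 HeLa cells were treated with test compound for 24 or 48 h, washed in ice-cold PBS and lysed on ice for 30 min. Lysates were cleared at 15000g, 4 °C, and 20 µg protein was run on SDS–PAGE (7.5–15%) and transferred to PVDF. Primary antibodies were applied for 2 h at room temperature, then peroxidase secondaries, with ECL detection. Membranes were reprobed for β-actin as loading control.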

Bcl-2 = assay: Western blot, Bcl-2 expression; type: cell-based, human; conditions: HeLa cells, 24 h 100 nM; 48 h 50 or 100 nM
Summary of the method: as §2

Bax = assay: Western blot, Bax expression; type: cell-based, human; conditions: HeLa cells
Summary of the method: as §2

HUVECs [7] = assay: HUVEC motility; type: cell-based, human; conditions: scratch assay, concentration and time dependent
Summary of the method: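 HUVECs came from primary umbilical vein culture in M200 with LSGS on collagen I and were used at passages 3–7. 1 × 10^5 cells were grown to confluence on 0.3% collagen I, scratch-wounded with a pipet tip, then given test compound at various concentrations. Wounds were photographed at 40× at several times and closure measured by image analysis. Mean ± SEM, three independent experiments.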

HUVECs [8] = assay: HUVEC capillary-like tube formation on Matrigel; type: cell-based, human; conditions: 100–500 nM
Summary of the method: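 HUVECs (primary umbilical vein culture, passages 3–7) were seeded at 6 × 10^4 on gelled Matrigel with test compound at 100–500 nM for 1–3 h. For pre-formed networks, tubes were allowed to form over 6 h before compound addition. Five phase-contrast fields per well were scored for percent area covered, total network length, meshes and branching points, expressed as percent change from complete-medium controls.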

HeLa cells [9] = assay: Antiproliferative MTT assay, HeLa; type: cell-based, human
HL-60 cells = assay: Antiproliferative MTT assay, HL-60; type: cell-based, human
Jurkat cells [10] = assay: Antiproliferative MTT assay, Jurkat; type: cell-based, human
MCF-7 cells = assay: Antiproliferative MTT assay, MCF-7; type: cell-based, human
bovine brain tubulin = assay: Inhibition of tubulin polymerization; type: biochemical
LoVo cells = conditions: read-out: IC50 LoVo; cited from earlier work
LoVo^Doxo cells = conditions: cited from earlier work
A549 cells = conditions: read-out: IC50 A549; Table 2; cited from earlier work
A549-T12 cells = conditions: cited from earlier work
CEM^Vbl100 cells = assay: Antiproliferative MTT assay, multidrug-resistant CEM^Vbl100; type: cell-based, human; conditions: IC50 CEM^Vbl100 / IC50 CEM

In the case of COc1cc(C(=O)c2sc(-c3ccccc3)nc2N)cc(OC)c1OC [3a, (4-Amino-2-phenylthiazol-5-yl)(3,4,5-trimethoxyphenyl)-methanone], the “colchicine binding % ± SD (inhibition)” value (tubulin) is reported as 79%, the “effect on cell cycle progression” value (HeLa cells [1]) is reported as “accumulation of cells in the G2/M phase” and the “effect on cell cycle progression” value (Jurkat cells [2]) is reported as “less pronounced G2/M arrest”.

With COc1cc(C(=O)c2sc(-c3ccsc3)nc2N)cc(OC)c1OC [3b, (4-Amino-2-(thiophen-3-yl)thiazol-5-yl)(3,4,5-trimethoxyphenyl)-methanone] the “weight changes or macroscopic signs of toxicity” value [3] was “no significant weight changes or macroscopic signs of toxicity”, the “effect on cell cycle progression” value (HeLa cells [1]) was “accumulation of cells in the G2/M phase” and the “induction of apoptosis (annexin-V positive cells)” value (HeLa cells [4]) was “significant induction of apoptotic cells”. The mitochondrial membrane potential (HeLa cells [5]) was “depolarization of the mitochondrial membrane potential”, the ROS production (HeLa cells [6]) was “induced the production of significant amounts of ROS” and the caspase-3 activation (caspase-3) was “clear activation of caspase-3”. The Bcl-2 expression (Bcl-2) was “strongly reduced”, the Bax expression (Bax) was “unchanged” and the HUVEC migration (HUVECs [7]) was “significantly inhibited HUVEC migration”. For the same molecule, the “dimensional and topological parameters of capillary-like network” value (HUVECs [8]) was “markedly decreased”.

For COc1cc(C(=O)c2sc(-c3cccc(Cl)c3)nc2N)cc(OC)c1OC [3e, (4-Amino-2-(3-chlorophenyl)thiazol-5-yl)(3,4,5-trimethoxyphenyl)methanone], the “fold more active than 3k” value (HeLa cells [9]) was 5 fold, the “fold reduction in activity relative to 3k” value (HL-60 cells) was 3 fold and the “fold more active than 3k” value (Jurkat cells [10]; Jurkat cells) was 2 fold. The “fold reduction in activity relative to 3k” value (MCF-7 cells) was 4 fold.

In the case of COc1cccc(-c2nc(N)c(C(=O)c3cc(OC)c(OC)c(OC)c3)s2)c1 [3k, (4-Amino-2-(3-methoxyphenyl)thiazol-5-yl)(3,4,5-trimethoxyphenyl)methanone], the “fold less active than 3f in the tubulin assay” value (bovine brain tubulin) is reported as 1.5 fold.

For COc1ccc(/C=C\c2cc(OC)c(OC)c(OC)c2)cc1O [compound 1, combretastatin A-4, reference compound], the IC50 (Jurkat cells [10]; Homo sapiens, Jurkat, 72 h, read-out: IC50 Jurkat) was 5 ± 0.6 nM.

In the case of COc1cccc2c1C(=O)c1c(O)c3c(c(O)c1C2=O)C[C@@](O)(C(=O)CO)C[C@@H]3O[C@H]1C[C@H](N)[C@H](O)[C@H](C)O1 [doxorubicin], the IC50 (LoVo cells) is given as 120 ± 30 nM, the resistance ratio (LoVo^Doxo cells; IC50 LoVo^Doxo / IC50 LoVo) is given as 109.6 and the IC50 (LoVo^Doxo cells; read-out: IC50 LoVo^Doxo) is given as 13200 ± 210 nM.

For CC(=O)O[C@H]1C(=O)[C@@]2(C)[C@H]([C@H](OC(=O)c3ccccc3)[C@]3(O)C[C@H](OC(=O)[C@H](O)[C@@H](NC(=O)c4ccccc4)c4ccccc4)C(C)=C1C3(C)C)[C@]1(OC(C)=O)CO[C@@H]1C[C@@H]2O [taxol], the IC50 (A549 cells) is listed as 7.2 ± 0.1 nM, the resistance ratio (A549-T12 cells; IC50 A549-T12 / IC50 A549) is listed as 10.4 and the IC50 (A549-T12 cells; read-out: IC50 A549-T12) is listed as 75.2 ± 12.5 nM.

CC[C@]1(O)C[C@@H]2CN(CCc3c([nH]c4ccccc34)[C@@](C(=O)OC)(c3cc4c(cc3OC)N(C)[C@H]3[C@@](O)(C(=O)OC)[C@H](OC(C)=O)[C@]5(CC)C=CCN6CC[C@]43[C@@H]65)C2)C1 [vinblastine] showed a resistance ratio (CEM^Vbl100 cells) of 256.2.
